# Rows were chosen to be rich in hits. Some 3% of all compounds tested hit in one or more screens of this group.
# SENP8 block-1 – inhibitors of human SENP8 protease | Q96LD8 | recombinant SENP8, Nedd8 substrate fluorescence | inhibition, % at 20 µM | actives 0.64% (n = 360,000) | AID 602440; in the data active = inhibition mostly above about 40%, no sharp cut-off; inactive = mostly below about 27%
# UBC13 polyUb – inhibitors of human UBC13 polyubiquitin chain formation; P61088; TR-FRET; inhibition, % at 20 µM; actives 0.47% (n = 330,000); in the data active = inhibition above about 45%, passing the limit was not always enough
# Apaf1 inhib – inhibitors of human Apaf-1 apoptosome. inhibition, % at 20 µM. actives 0.71% (n = 330,000). reconstituted apoptosome caspase-3 activity, DEVD-Rh110 fluorescence. O14727. AID 489030; active = inhibition of at least 40% at 20 µM
#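 Material: reconstituted apoptosome with Apaf-1, cytochrome c, caspase-9, procaspase-3, dATP / Buffer or medium: pH 7.5 Hepes buffer with CHAPS, BSA, DTT / Also added: cytochrome c with DEVD-Rh110 / Schedule: compound with Apaf-1, dATP, procaspase-3 30 min, then 50 min reaction, room temperature / Technique: rhodamine 110 fluorescence at Ex 480/Em 540 nm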
# SENP6 block – inhibitors of human SENP6 protease. Recombinant SENP6 catalytic domain, aminoluciferin luminescence. actives 1.8% (n = 330,000). inhibition, % at 10 µM. AID 2599;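 active = inhibition above about 50% at the single tested dose, limit read from the data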
# SENP7 inh – inhibitors of human SENP7 protease; Q9BQF6; recombinant SENP7, Z-RLRGG-aminoluciferin luminescence, 40 min; inhibition, % at 5 µM; actives 1.5% (n = 330,000); AID 434973;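 active = inhibition above about 50% at the single test dose, limit read from the data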
# Target sequence (Q9BQF6 706-1050 limits assumed): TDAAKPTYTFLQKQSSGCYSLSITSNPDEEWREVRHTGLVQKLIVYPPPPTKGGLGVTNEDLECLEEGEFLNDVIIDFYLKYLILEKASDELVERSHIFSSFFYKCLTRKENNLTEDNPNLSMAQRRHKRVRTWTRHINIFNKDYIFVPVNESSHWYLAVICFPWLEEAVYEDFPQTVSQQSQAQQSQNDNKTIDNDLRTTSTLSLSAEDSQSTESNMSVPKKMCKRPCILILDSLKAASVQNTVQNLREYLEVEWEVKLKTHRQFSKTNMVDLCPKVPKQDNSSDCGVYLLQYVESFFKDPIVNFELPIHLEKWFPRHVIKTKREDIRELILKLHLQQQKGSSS
# SENP8 block-2 – blocks the human protease SENP8. Q96LD8. actives 1.2% (n = 330,000). purified SENP8, Z-RLRGG-aminoluciferin cleavage, luminescence. inhibition, % at 10 µM; in the data active = inhibition above about 50%
# SENP8 confirm – human SENP8 inhibition, confirmed; shares compounds with SENP7 inh; Recombinant SENP8, Z-RLRGG-aminoluciferin luminescence, 60 min; inhibition, % at 12.5 µM; actives 40% (n = 6,200); AID 488912;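 active = mean inhibition across replicates above about 50%, limit read from the data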
# SENP6 conf – confirmation of human SENP6 protease inhibitors. shares compounds with SENP7 inh. recombinant SENP6, Z-RLRGG-aminoluciferin luminescence. inhibition, % at 12.5 µM. actives 58% (n = 6,200). AID 488915
# SENP7 conf – human SENP7 inhibition, confirmed. shares compounds with SENP7 inh. recombinant SENP7, Z-RLRGG-aminoluciferin luminescence, 40 min. inhibition, % at 12.5 µM. actives 69% (n = 6,200)
# Casp3 select – selectivity test for SENP inhibitors: human caspase-3 inhibition; shares compounds with SENP7 inh; purified caspase-3, Z-DEVD-aminoluciferin luminescence, 60 min; inhibition, % at 12.5 µM; actives 60% (n = 6,200); AID 488918;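 active = mean inhibition above about 50%, limit read from the data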
# SENP luc ctr – luminescence interference (SENP counter-screen) | inhibition, % at 12.5 µM | actives 39% (n = 6,200) | Pre-incubated SENP8/Z-RLRGG-aminoluciferin, luciferase luminescence interference | shares compounds with SENP7 inh;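 active = mean inhibition above about 50% when retested at one dose, limit read from the data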
# Hits are given with their value; n = inactive; x = no result shown.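 Rule for the calls, unless noted: active = mean inhibition above about 50% in the one-dose retest (limit read from the data); inactive = the rest.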
SMILES,SENP8 block-1,UBC13 polyUb,Apaf1 inhib,SENP6 block,SENP7 inh,SENP8 block-2,SENP8 confirm,SENP6 conf,SENP7 conf,Casp3 select,SENP luc ctr
CC1(C(=O)NS(=O)(=O)Cc2cccc(Cl)c2)CCN1C(=O)C/C=C/c1ccccc1 (stereo not given),n,x,x,x,x,x,x,x,x,x,x
Cc1ccc(/C=C/c2nc3ccccc3c(=O)[nH]2)cc1,n,n,n,90,98,86,n,55,n,n,n
O=C(Nc1nnc(C(F)(F)F)s1)c1ccc(Br)s1,n,n,n,52.7,62.3,73.0,n,52.8,77.0,n,n
COc1cccc(-c2cc3nc(NCCN4CCCC4)n(C)c(=O)c3s2)c1,n,x,x,x,x,x,x,x,x,x,x
COc1ccc(/C=N/NC(=O)c2nn(-c3ccc(C)c(C)c3)c(=O)c3ccccc23)cc1,n,n,n,n,n,n,x,x,x,x,x
COCC(=O)N1CCC(c2nc3ccccc3[nH]2)CC1,n,x,x,x,x,x,x,x,x,x,x
Cc1cc(C)n(CCNC(=O)[C@H]2O[C@@H](n3ccc(=O)[nH]c3=O)[C@H](O)[C@@H]2O)n1,n,x,x,x,x,x,x,x,x,x,x
CCOC(=O)[C@]12CCC=C1N(Cc1ccc(Cl)cc1Cl)C(=O)[C@H](CC(=O)NCc1ccc(OC)c(OC)c1)C2,n,x,x,x,x,x,x,x,x,x,x
Cc1ccc2nc(-c3sc4nc(C)ccc4c3N)[nH]c2c1,n,n,n,56,n,n,n,n,n,n,n
O=C(O)c1ccc2c3n(nc2c1)-c1ccc(Cl)cc1CO3,x,n,n,98,94,94,98,99,103,98,96
Cc1ccc(-c2ccc(CN3C(C(C)C)C(=O)N(Cc4cn(CCC5OCCO5)nn4)CCS3(=O)=O)cc2)c(C)c1 (stereo not given),n,x,x,x,x,x,x,x,x,x,x
Cc1ccc2nc(-c3cccc(N)c3)oc2c1,n,n,n,95,98,95,n,97,102,95,94
CC(=O)Oc1ccc(C(=O)Cc2ccc3ccccc3n2)c(O)c1C,n,n,n,n,74,n,n,n,n,n,n
O=C(Nc1ccc(Cl)cc1)N[C@@H]1CC[C@H](CCNS(=O)(=O)c2ccccc2F)O[C@@H]1CO,n,x,x,x,x,x,x,x,x,x,x
C/C(=N/N=C/c1ccccc1O)c1ccccc1O,n,n,n,59.8,86.0,54.6,n,n,n,n,n
Nc1c(C(=O)NCCN2CCOCC2)c2nc3ccccc3nc2n1-c1ccccc1,n,n,n,n,n,n,x,x,x,x,x
CC(C)(C)NC(=O)C(c1ccncc1)n1c(-c2ccc(C(F)(F)F)cc2)nc2ccccc21 (stereo not given),n,x,x,x,x,x,x,x,x,x,x
C=CCC(NC(=O)N(C)C)(C(C)=O)C(=O)OC (stereo not given),n,x,x,x,x,x,x,x,x,x,x
CCOc1ccc(NC(=O)c2cccc(NC(=O)c3ccccc3)c2)cc1,n,n,n,n,n,n,x,x,x,x,x
CC(=O)Nc1ccc(C(=O)N2CCCC(c3cc(C(=O)Nc4ccccc4Cl)no3)C2)cc1 (stereo not given),n,x,x,x,x,x,x,x,x,x,x
CCOc1ccccc1C(=O)Nc1cccc(-c2ccc(N3CCOCC3)nn2)c1,n,n,n,78.3,70.2,55.4,n,67.8,89.2,62.7,n
CN1CCN(c2ccc(-c3cccc(NC(=O)COc4ccc(Cl)cc4Cl)c3)nn2)CC1,n,n,n,n,66.7,n,n,n,n,n,n
O=[N+]([O-])c1cccnc1NCCNc1ncc(C(F)(F)F)cc1Cl,n,n,n,67,58,n,60,56,83,n,n
COc1cccc(CN2CCC(C)(Oc3cccc(Cl)c3)C2)c1OC (stereo not given),n,x,x,x,x,x,x,x,x,x,x
FC(F)(F)Oc1ccccc1C(c1nnnn1-c1ccc2c(c1)OCCO2)N1CCN(C/C=C/c2ccccc2)CC1 (stereo not given),n,x,x,x,x,x,x,x,x,x,x
Oc1ccc(-c2csc(-c3cccnc3)n2)c(O)c1,n,n,n,66.1,55.2,n,n,n,82.0,54.4,58.0
O=S(=O)(c1ccc2ccccc2c1)N1CCOCC1,n,n,n,n,n,n,x,x,x,x,x

# Bioassay records as filed in PubChem BioAssay.
